# Shown are actives, neighbours in structure and some others; about 0.86% of the full set was active somewhere.
# ERAP1 inh: blocks human ERAP1 aminopeptidase activity; recombinant ERAP1, Leu-AMC fluorescence, 60 min; inhibition, % at 10.7 µM; actives 0.15% (n = 340,000); AID 652197;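 active = mean replicate inhibition of at least 30%, or all replicates individually reaching that 30% level; inactive = mean below 30% and not every replicate reaching it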;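 also: 0% = neutral control wells and 100% = L-leucinethiol positive control wells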
# MLL AF4-AF9 inh: inhibitors of human MLL-AF4/AF9 interaction | AlphaScreen, biotin-AF4 peptide binding to FLAG-AF9 | actives 0.47% (n = 350,000) | P42568 | inhibition, % at 10 µM;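 active = every replicate reaching a set inhibition limit, whatever the replicate mean, cut at about 25% in these data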;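 also: 0% = plate neutral control median and 100% = total signal loss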
# S100A4 MyoIIA: blocks human S100A4 binding to myosin IIA peptide. actives 0.14% (n = 360,000). AID 652163. inhibition, % at 10.7 µM. S100A4/TAMRA-MyoIIA peptide fluorescence polarization. P26447;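 active = mean inhibition of at least 70% across replicates, with every replicate also reaching that level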
# Target sequence (P26447 whole entry, looked up): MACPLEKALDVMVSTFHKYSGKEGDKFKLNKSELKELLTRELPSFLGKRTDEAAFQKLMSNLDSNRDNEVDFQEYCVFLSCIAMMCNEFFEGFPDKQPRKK
#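 Test system: S100A4 monomer protein; Medium: HEPES pH 7.2 with CaCl2, KCl, NaCl, DTT, Triton; Probe or stimulus: TAMRA-labelled myosin IIA heavy-chain peptide probe, 5 nM; Doses: one dose per compound; Times: polarization read 5 min after assay mix addition, stable 5–60 min; Benchmarks: neutral control DMSO, positive control TFP.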
# Rtt109 Vps75: blocks Candida albicans Rtt109/Vps75 acetyltransferase activity; purified Rtt109/Vps75, ThioGlo CoA-SH fluorescence, 4 h; inhibition, % at 34.9 µM; actives 0.16% (n = 330,000);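 active = inhibition of at least 50% in every replicate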
# Target sequence (Q5AAJ8 whole entry, looked up): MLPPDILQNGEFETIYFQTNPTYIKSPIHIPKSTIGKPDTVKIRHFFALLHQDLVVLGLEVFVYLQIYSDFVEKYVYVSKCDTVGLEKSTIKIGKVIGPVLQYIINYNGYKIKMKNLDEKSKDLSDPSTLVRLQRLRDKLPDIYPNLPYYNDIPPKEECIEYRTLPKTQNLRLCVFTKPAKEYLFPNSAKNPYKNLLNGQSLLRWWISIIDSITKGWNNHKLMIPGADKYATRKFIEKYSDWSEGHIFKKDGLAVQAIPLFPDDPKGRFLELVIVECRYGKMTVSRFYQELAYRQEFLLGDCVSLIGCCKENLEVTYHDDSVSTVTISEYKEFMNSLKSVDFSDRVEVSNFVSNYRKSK
# miR-122 sensor: blocks miR-122 activity in Huh7 sensor cells | actives 0.3% (n = 340,000) | AID 602342 | activation (reporter increase), % at 12.5 µM | Huh7 miR-122 Renilla luciferase sensor, 48 h; neutral wells = 0, positive control = 100;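 active = mean replicate activation score at least 90 and every replicate individually at or above 90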;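 also: higher luciferase means less miR-122 activity so hits act as miR-122 inhibitors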
# Starred values were filed as active, the others as inactive; nt = no result shown; [ ] = remark or other dose.
SMILES,ERAP1 inh,MLL AF4-AF9 inh,S100A4 MyoIIA,Rtt109 Vps75,miR-122 sensor
C[C@@H]1CCCCO[C@@H](CN(C)Cc2ccc(C(F)(F)F)cc2)[C@H](C)CN([C@@H](C)CO)C(=O)c2cc(N(C)C)ccc2O1,2,32*,6,nt,-6[16.7 µM]
O=C(CCN1CCCCC1)NCC[C@@H]1CC[C@H](NC(=O)C2CCCCC2)[C@@H](CO)O1,-1,-4,7,nt,nt
C[C@H]1CN([C@@H](C)CO)C(=O)c2cccc(NC(=O)Nc3ccc4c(c3)OCO4)c2O[C@H]1CN(C)S(=O)(=O)c1cn(C)cn1,3,-3,1,nt,10[16.7 µM]
C[C@@H]1CN([C@@H](C)CO)C(=O)c2cc(NC(=O)Nc3ccc(F)cc3)ccc2O[C@H]1CN(C)Cc1ccc(C(F)(F)F)cc1,-1,3,2,nt,-4[16.7 µM]
C[C@@H]1CN([C@H](C)CO)C(=O)c2c(c3ccccc3n2C)-c2ccccc2CO[C@H]1CN(C)S(=O)(=O)c1ccccc1,-6,1,131*,nt,nt
Cc1ccc(S(=O)(=O)Nc2cccc(-c3cn4ccsc4n3)c2)cc1,nt,nt,nt,11,142*
COCC(=O)Nc1ccc2c(c1)C(=O)N(C)C[C@H](OC)[C@@H](C)CN(Cc1ccccc1OC)[C@@H](C)CO2,0,2,-1,nt,0[16.7 µM]
C[C@@H]1CCCCO[C@@H](CN(C)S(=O)(=O)c2ccccc2)[C@@H](C)CN([C@@H](C)CO)C(=O)c2cc(NC(=O)CCCN(C)C)ccc2O1,-6,-4,151*,nt,0[16.7 µM]
Cc1ccccc1S(=O)(=O)N1CC[C@@H]2[C@H](CO)Nc3ccc(-c4ccc(F)cc4)cc3[C@@H]21,nt,nt,nt,nt,1[16.7 µM]
COc1ccccc1C#Cc1ccc([C@H]2[C@H](C#N)N(C(=O)C3CCC3)[C@H]2CO)cc1,2,-1,-10,nt,nt
CC1(c2nnc(-c3ccc(F)cc3)o2)CC(c2cccnc2)=NO1 (stereo unspecified),1,-3,0,8,nt
CN(C)CCNS(=O)(=O)c1ccc(N2CCN(c3ccc(F)cc3)CC2)c([N+](=O)[O-])c1,8,28*,-5,-4,nt
COc1ccc(S(=O)(=O)Nc2cccc3c2O[C@@H](CN(C)S(=O)(=O)c2c(C)noc2C)[C@H](C)CN([C@H](C)CO)C3=O)cc1,-1,-1,0,nt,3[16.7 µM]
COc1ccc(C#Cc2ccc([C@@H]3[C@@H](CO)N4CCCCN(Cc5ccccc5F)C[C@H]34)cc2)cc1,-1,29*,-2,nt,-19[16.7 µM]
CN=c1scc(-c2ccco2)n1/N=C/c1ccc(O)c(O)c1,1,26*,-2,4,nt
CCOc1ccc(NS(=O)(=O)c2ccc(NC(=S)NC(=O)CC(C)C)cc2)cc1,nt,nt,nt,21,166*
CCN1C(=O)Nc2cccc3cccc1c23,-1,1,-1,6,-3
CC(=Nc1ccccc1)C1=C(O)C(Cc2ccc(O)cc2)NC1=O (stereo unspecified),0,0,3,-2,nt
Cc1nc2ncccn2c1-c1csc(Nc2ccc(N(C)C)cc2)n1,-1,44*,-4,17,nt
Cc1noc(C)c1S(=O)(=O)N(C)C[C@@H]1Oc2ccc(NS(=O)(=O)c3cccs3)cc2CC(=O)N([C@@H](C)CO)C[C@H]1C,-1,26*,4,nt,-5[16.7 µM]
CN(C)c1ccc(C=c2c3ccccc3n3c2cc(-c2ccc(Cl)cc2)[n+]3C)cc1,-4,58*,9,-16,nt
COc1ccc2c3c([nH]c2c1)[C@@H](CO)N(S(C)(=O)=O)CC31CCN(Cc2cccc(F)c2)CC1,nt,27*,nt,nt,nt
C[C@H](CO)N1C[C@H](C)[C@H](CN(C)S(C)(=O)=O)Oc2ncc(C#CC3CC3)cc2C1=O,3,-5,5,nt,22[16.7 µM]
CCNC(=O)C[C@@H]1CC[C@H]2[C@@H](COc3ccc(NC(=O)c4cscn4)cc3C(=O)N2C)O1,1,-1,-3,nt,-7[16.7 µM]
CCCC(=O)N1CC2(CCN(C(=O)Nc3cccc(F)c3)CC2)c2c(n(C)c3cc(OC)ccc23)[C@H]1CO,nt,2,nt,nt,nt
SMILES,ERAP1 inh,MLL AF4-AF9 inh,S100A4 MyoIIA,Rtt109 Vps75,miR-122 sensor
COc1ccc(C(=O)Nc2nc3c(s2)CCCC3)cc1S(=O)(=O)N1CCCc2ccccc21,nt,nt,nt,-6,115*
COC(=O)c1ccccc1NC1c2ccccc2C(=O)N1c1cccnc1 (stereo unspecified),5,55*,-3,0,-5
O=C(NC(NC(=S)Nc1c(Cl)cccc1Cl)C(Cl)(Cl)Cl)c1cccc([N+](=O)[O-])c1 (stereo unspecified),nt,nt,nt,2,174*
C[C@H](CO)N1C[C@H](C)[C@H](CN(C)C)Oc2cc(C#CC(C)(C)O)ccc2S1(=O)=O,1,-1,8,nt,-3[16.7 µM]
COc1cccc2c1C(=O)c1c(O)c3c(c(O)c1C2=O)C[C@@](O)(C(=O)CO)C[C@@H]3OC1CC(N)C(O)C(C)O1 (stereo partly specified),6,8,187*,-2,-16
Cc1ccc(S(=O)(=O)N(C)C[C@@H]2Oc3ccc(N(C)C)cc3C(=O)N([C@H](C)CO)C[C@H]2C)cc1,-1,3,3,nt,2[16.7 µM]
CC1CCN(S(=O)(=O)c2cnc(Cl)c(Br)c2)CC1,-2,27*,0,-1,-4
Cc1cccc(S(=O)(=O)NC2CCCCCCC2)c1,5,-1,-3,17,159*
C[C@H](CO)N1C[C@H](C)[C@@H](CN(C)Cc2ccc(C(F)(F)F)cc2)OCCCC[C@H](C)Oc2ccc(NC(=O)Cc3ccccc3)cc2C1=O,nt,nt,nt,nt,7[16.7 µM]
Cc1cc(/C=C2\SC(=O)NC2=O)c(C)n1-c1ccc(N2CCOCC2)cc1,67*,2,-9,-11,8
COc1ccc(/C=C/c2cc(C(=O)O)c3ccccc3n2)cc1,-8,5,17,-1,-3
C[C@H](CO)N1C[C@H](C)[C@H](CN(C)Cc2ccc(-c3ccccc3)cc2)Oc2ccc(NC(=O)Cn3cnnn3)cc2CC1=O,-1,5,4,nt,-13[16.7 µM]
CC(=O)Nc1ccc(OCC(=O)NCc2ccccc2)cc1,4,0,-12,52*,nt
O=C(c1ccccc1F)N1CC(=O)N2[C@H](CO)[C@H](c3ccc(-c4ccccc4)cc3)[C@@H]2C1,nt,-1,0,nt,nt
COc1cccc(-c2ccc3c(c2)O[C@@H](CN(C)C(=O)C2CCC2)[C@H](C)CN([C@@H](C)CO)S3(=O)=O)c1,3,2,4,nt,11[16.7 µM]
CC[n+]1ccc(/C=C2\Sc3ccccc3N2CCCS(=O)(=O)[O-])c2ccccc21,24,0,1,2,2
CN(N=Cc1ccc([N+](=O)[O-])cc1)c1ccccn1,1,2,84*,nt,-7
CCOc1ccc(NC(=O)c2ccccc2NC(=O)CN2CCCCCC2)cc1,-1,0,0,-2,-3
O=C(Nc1ccccc1F)N[C@@H]1CC[C@H](CCNC(=O)C2CCCC2)O[C@H]1CO,-1,-1,4,nt,-9[16.7 µM]
COc1ccc2c3c(n(C)c2c1)[C@H](CO)NCC31CN(Cc2ccc(-c3ccccn3)cc2)C1,nt,47*,-5,nt,nt
C[N+]1(C2CCC3CCCC2C3O)CCCCC1 (stereo unspecified),46*,-2,-9,-6,nt
CC(C)NC(=O)N1CC2(C1)[C@H](c1ccccc1)[C@@H](CO)N2C(=O)C1CC1,3,-5,3,nt,nt
